Measured values from ChEMBL document CHEMBL4706531, “Discovery of Novel c-Mesenchymal-Epithelia transition factor and histone deacetylase dual inhibitors” (Eur J Med Chem, 2020).
One block for each molecule: values may come before it.

Tests used:
HCT-116 [1] = assay: cells; type: functional, cell-based; conditions: Homo sapiens, HCT-116, 72 h
MCF7 = assay: cells; type: functional, cell-based; conditions: Homo sapiens, MCF7, 72 h
A549 = assay: cells; type: functional, cell-based; conditions: Homo sapiens, A549, 72 h
Histone deacetylase 1 [2] = target: T1, Histone deacetylase 1 (Homo sapiens, UniProt Q13547); conditions: Sf9, dose 100.0 nM, time 75.0 min
T1 sequence (Q13547 whole entry): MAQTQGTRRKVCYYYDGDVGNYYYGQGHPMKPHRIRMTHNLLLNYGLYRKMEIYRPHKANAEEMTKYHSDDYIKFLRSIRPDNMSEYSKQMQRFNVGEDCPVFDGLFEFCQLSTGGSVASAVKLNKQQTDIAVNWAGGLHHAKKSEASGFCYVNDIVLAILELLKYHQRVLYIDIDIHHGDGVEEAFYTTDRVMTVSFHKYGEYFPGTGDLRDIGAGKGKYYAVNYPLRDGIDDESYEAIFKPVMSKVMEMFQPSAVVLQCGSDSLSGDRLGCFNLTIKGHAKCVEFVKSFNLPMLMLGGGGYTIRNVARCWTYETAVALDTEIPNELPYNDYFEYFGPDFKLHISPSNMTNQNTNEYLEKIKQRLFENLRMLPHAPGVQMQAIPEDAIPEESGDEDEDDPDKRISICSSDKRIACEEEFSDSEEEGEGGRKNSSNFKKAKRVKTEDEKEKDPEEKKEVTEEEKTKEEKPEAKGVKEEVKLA

[3] = target: T2, Hepatocyte growth factor receptor (Homo sapiens, UniProt P08581); conditions: dose 100.0 nM, time 10.0 min
T2 sequence (P08581 whole entry): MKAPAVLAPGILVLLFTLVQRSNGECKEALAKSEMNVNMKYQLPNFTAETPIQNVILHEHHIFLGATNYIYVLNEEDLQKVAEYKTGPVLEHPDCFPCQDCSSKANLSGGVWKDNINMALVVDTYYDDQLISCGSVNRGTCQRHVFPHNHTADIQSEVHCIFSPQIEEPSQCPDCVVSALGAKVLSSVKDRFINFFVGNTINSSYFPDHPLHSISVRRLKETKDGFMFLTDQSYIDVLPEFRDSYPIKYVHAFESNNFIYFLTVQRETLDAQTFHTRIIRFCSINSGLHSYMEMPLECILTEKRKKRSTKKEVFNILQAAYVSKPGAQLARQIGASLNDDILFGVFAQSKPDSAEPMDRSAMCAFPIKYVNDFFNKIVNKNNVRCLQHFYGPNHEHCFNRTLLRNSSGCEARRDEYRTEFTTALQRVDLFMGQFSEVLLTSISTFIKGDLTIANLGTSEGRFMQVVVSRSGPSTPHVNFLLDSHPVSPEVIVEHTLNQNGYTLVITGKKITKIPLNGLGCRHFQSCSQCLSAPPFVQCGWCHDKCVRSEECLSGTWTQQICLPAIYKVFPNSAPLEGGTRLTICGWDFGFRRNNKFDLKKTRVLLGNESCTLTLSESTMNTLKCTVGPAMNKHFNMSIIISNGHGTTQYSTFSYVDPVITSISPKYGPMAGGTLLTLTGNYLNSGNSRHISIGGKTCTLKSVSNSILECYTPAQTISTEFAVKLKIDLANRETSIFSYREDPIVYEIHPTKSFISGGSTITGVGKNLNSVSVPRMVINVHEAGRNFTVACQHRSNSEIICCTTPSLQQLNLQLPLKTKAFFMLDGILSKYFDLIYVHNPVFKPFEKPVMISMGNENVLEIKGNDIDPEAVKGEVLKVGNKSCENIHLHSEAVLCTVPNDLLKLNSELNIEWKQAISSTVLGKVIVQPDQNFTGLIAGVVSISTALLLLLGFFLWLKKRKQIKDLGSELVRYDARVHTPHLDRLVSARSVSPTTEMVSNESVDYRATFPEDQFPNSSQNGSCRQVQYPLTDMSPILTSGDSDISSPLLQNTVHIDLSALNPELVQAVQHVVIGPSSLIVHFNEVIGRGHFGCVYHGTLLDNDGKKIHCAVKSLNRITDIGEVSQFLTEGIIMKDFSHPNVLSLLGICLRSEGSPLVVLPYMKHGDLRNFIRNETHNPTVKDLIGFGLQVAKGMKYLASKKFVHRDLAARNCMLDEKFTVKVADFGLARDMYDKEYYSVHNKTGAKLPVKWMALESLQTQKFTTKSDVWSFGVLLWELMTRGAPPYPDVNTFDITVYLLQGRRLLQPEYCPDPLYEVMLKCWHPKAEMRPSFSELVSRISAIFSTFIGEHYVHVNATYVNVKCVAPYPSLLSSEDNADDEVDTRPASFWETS

[4] = target: T2, Hepatocyte growth factor receptor; assay: Inhibition of c-MET(unknown origin) using FAM labelled peptide substrate preincubated for 10 mins followed by substrate addition and measured by microplate reader method
Histone deacetylase 1 [5] = target: T1, Histone deacetylase 1; assay: Inhibition of human C-terminal Flag tagged HDAC1 (1 to 482 residues) expressed in SF9 cells using Ac-peptide substrate preincubated for 15 mins followed by substrate addition and measured after 60 mins by microplate reader method
HCT-116 [6] = assay: Induction of apoptosis in human HCT-116 cells assessed as viable cells at 0.2 uM measured after 48 hrs by Annexin V/PI staining based Flowcytometry method (reference value: 95.33%); type: functional; conditions: read-out: Activity
Method in brief: (§1)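 HCT-116 cells seeded at 10^5 cells/mL in 6-well plates. After 12 h, dosed at 0.2, 1.0 or 5.0 μM for 48 h, then washed three times in PBS. Stained with Annexin V-FITC/PI per kit and read by flow cytometry. Early apoptotic = Annexin V+/PI−, late = double positive. Mean ± S.D., n = 3.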

HCT-116 [7] = assay: Induction of apoptosis in human HCT-116 cells assessed as early apoptotic cells at 0.2 uM measured after 48 hrs by Annexin V/PI staining based Flowcytometry method (reference value: 2.04%); type: functional
Method in brief: as §1

HCT-116 [8] = assay: Induction of apoptosis in human HCT-116 cells assessed as late apoptotic cells at 0.2 uM measured after 48 hrs by Annexin V/PI staining based Flowcytometry method (reference value: 1.44%); type: functional
Method in brief: as §1

HCT-116 [9] = assay: Induction of apoptosis in human HCT-116 cells assessed as necrotic cells at 0.2 uM measured after 48 hrs by Annexin V/PI staining based Flowcytometry method (reference value: 1.19%); type: functional
Method in brief: as §1

HCT-116 [10] = assay: Induction of apoptosis in human HCT-116 cells assessed as viable cells at 1 uM measured after 48 hrs by Annexin V/PI staining based Flowcytometry method (reference value: 95.33%); type: functional; conditions: read-out: Activity
Method in brief: as §1

HCT-116 [11] = assay: Induction of apoptosis in human HCT-116 cells assessed as early apoptotic cells at 1 uM measured after 48 hrs by Annexin V/PI staining based Flowcytometry method (reference value: 2.04%); type: functional
Method in brief: as §1

HCT-116 [12] = assay: Induction of apoptosis in human HCT-116 cells assessed as late apoptotic cells at 1 uM measured after 48 hrs by Annexin V/PI staining based Flowcytometry method (reference value: 1.44%); type: functional
Method in brief: as §1

HCT-116 [13] = assay: Induction of apoptosis in human HCT-116 cells assessed as necrotic cells at 1 uM measured after 48 hrs by Annexin V/PI staining based Flowcytometry method (reference value: 1.19%); type: functional
Method in brief: as §1

HCT-116 [14] = assay: Induction of apoptosis in human HCT-116 cells assessed as viable cells at 5 uM measured after 48 hrs by Annexin V/PI staining based Flowcytometry method (reference value: 95.33%); type: functional; conditions: read-out: Activity
Method in brief: as §1

HCT-116 [15] = assay: Induction of apoptosis in human HCT-116 cells assessed as early apoptotic cells at 5 uM measured after 48 hrs by Annexin V/PI staining based Flowcytometry method (reference value: 2.04%); type: functional
Method in brief: as §1

HCT-116 [16] = assay: Induction of apoptosis in human HCT-116 cells assessed as late apoptotic cells at 5 uM measured after 48 hrs by Annexin V/PI staining based Flowcytometry method (reference value: 1.44%); type: functional
Method in brief: as §1

HCT-116 [17] = assay: Induction of apoptosis in human HCT-116 cells assessed as necrotic cells at 5 uM measured after 48 hrs by Annexin V/PI staining based Flowcytometry method (reference value: 1.19%); type: functional
Method in brief: as §1

HCT-116 [18] = assay: Cell cycle arrest in human HCT-116 cells assessed as accumulation of cells in G2/M phase at 0.2 uM measured after 48 hrs by PI staining based flowcytometry method (reference value: 11.74%); type: functional
HCT-116 [19] = assay: Cell cycle arrest in human HCT-116 cells assessed as accumulation of cells in S phase at 0.2 uM measured after 48 hrs by PI staining based flowcytometry method (reference value: 30.63%); type: functional
HCT-116 [20] = assay: Cell cycle arrest in human HCT-116 cells assessed as accumulation of cells in G1 phase at 0.2 uM measured after 48 hrs by PI staining based flowcytometry method (reference value: 57.63%); type: functional
HCT-116 [21] = assay: Cell cycle arrest in human HCT-116 cells assessed as accumulation of cells in G2/M phase at 1 uM measured after 48 hrs by PI staining based flowcytometry method (reference value: 11.74%); type: functional
HCT-116 [22] = assay: Cell cycle arrest in human HCT-116 cells assessed as accumulation of cells in S phase at 1 uM measured after 48 hrs by PI staining based flowcytometry method (reference value: 30.63%); type: functional
HCT-116 [23] = assay: Cell cycle arrest in human HCT-116 cells assessed as accumulation of cells in G1 phase at 1 uM measured after 48 hrs by PI staining based flowcytometry method (reference value: 57.63%); type: functional
HCT-116 [24] = assay: Cell cycle arrest in human HCT-116 cells assessed as accumulation of cells in G2/M phase at 5 uM measured after 48 hrs by PI staining based flowcytometry method (reference value: 11.74%); type: functional
HCT-116 [25] = assay: Cell cycle arrest in human HCT-116 cells assessed as accumulation of cells in S phase at 5 uM measured after 48 hrs by PI staining based flowcytometry method (reference value: 30.63%); type: functional
HCT-116 [26] = assay: Cell cycle arrest in human HCT-116 cells assessed as accumulation of cells in G1 phase at 5 uM measured after 48 hrs by PI staining based flowcytometry method (reference value: 57.63%); type: functional

IC50 (HCT-116 [1]): 660 nM
IC50 (MCF7): 1830 nM
IC50 (A549): 3130 nM
inhibition (Histone deacetylase 1 [2]): 89.1%
inhibition [3]: 78.6%
Compound: COc1cc2c(Oc3ccc(NC(=O)c4nn(-c5ccccc5C)cc(C)c4=O)cc3)ccnc2cc1OCCCCCCC(=O)NO

IC50 (HCT-116 [1]): 700 nM
IC50 (MCF7): 4360 nM
IC50 (A549): 3920 nM
inhibition (Histone deacetylase 1 [2]): 62.1%
inhibition [3]: 90.4%
Compound: COc1cc2c(Oc3ccc(NC(=O)c4nn(-c5ccccc5C)ccc4=O)cc3)ccnc2cc1OCCCCCC(=O)NO

IC50 (HCT-116 [1]): 370 nM
IC50 (MCF7): 2200 nM
IC50 (A549): 380 nM
inhibition (Histone deacetylase 1 [2]): 40%
inhibition [3]: 61.1%
Compound: COc1cc2c(Oc3ccc(NC(=O)c4nn(-c5ccc(F)c(Cl)c5)cc(C)c4=O)cc3)ccnc2cc1OCCCCCCC(=O)NO

IC50 (HCT-116 [1]): 660 nM
IC50 (MCF7): 1900 nM
IC50 (A549): 1900 nM
inhibition (Histone deacetylase 1 [2]): 2.5%
inhibition [3]: 98.3%
Compound: COc1cc2c(Oc3ccc(NC(=O)c4nn(-c5ccccc5)cc(C)c4=O)cc3F)ccnc2cc1OCCCC(=O)NO

IC50 (HCT-116 [1]): 2040 nM
IC50 (MCF7): 2600 nM
IC50 (A549): 2090 nM
inhibition (Histone deacetylase 1 [2]): 8%
inhibition [3]: 95.5%
Compound: COc1cc2c(Oc3ccc(NC(=O)c4nn(-c5ccccc5C)cc(C)c4=O)cc3F)ccnc2cc1OCCCC(=O)NO

inhibition [3]: 2.8%
Compound: O=C(CCCCCCC(=O)Nc1ccccc1)NO

IC50 [4]: 7.42 nM
IC50 (HCT-116 [1]): 370 nM
IC50 (MCF7): 630 nM
IC50 (A549): 1120 nM
inhibition [3]: 93.8%
Compound: COc1cc2c(Oc3ccc(NC(=O)c4nn(-c5ccccc5)cc(C)c4=O)cc3F)ccnc2cc1OCCCN1CCOCC1

IC50 (Histone deacetylase 1 [5]): 18.5 nM
IC50 [4]: 5.4 nM
IC50 (HCT-116 [1]): 220 nM
IC50 (MCF7): 1590 nM
IC50 (A549): 220 nM
Compound: COc1cc2c(Oc3ccc(NC(=O)c4nn(-c5ccccc5)ccc4=O)cc3)ccnc2cc1OCCCCCCC(=O)NO
viability at 0.2 µM (HCT-116 [6]): 94.9%
Activity (HCT-116 [7]): 2.35%
Activity (HCT-116 [8]): 1.84%
Activity (HCT-116 [9]): 0.9%
viability at 1 µM (HCT-116 [10]): 84.3%
Activity (HCT-116 [11]): 8.44%
Activity (HCT-116 [12]): 3.09%
Activity (HCT-116 [13]): 4.12%
viability at 5 µM (HCT-116 [14]): 75.6%
Activity (HCT-116 [15]): 19.23%
Activity (HCT-116 [16]): 2.25%
Activity (HCT-116 [17]): 2.96%
Activity (HCT-116 [18]): 14.59%
Activity (HCT-116 [19]): 30.04%
Activity (HCT-116 [20]): 55.37%
Activity (HCT-116 [21]): 80.03%
Activity (HCT-116 [22]): 15.1%
Activity (HCT-116 [23]): 4.87%
Activity (HCT-116 [24]): 81.22%
Activity (HCT-116 [25]): 13.28%
Activity (HCT-116 [26]): 5.5%

IC50 (HCT-116 [1]): 9500 nM
IC50 (MCF7): 6320 nM
IC50 (A549): > 20000 nM
inhibition (Histone deacetylase 1 [2]): 1.2%
inhibition [3]: 56.3%
Compound: COc1cc2c(Oc3ccc(NC(=O)c4nn(-c5ccccc5C(F)(F)F)ccc4=O)cc3)ccnc2cc1OCC(=O)NO

IC50 (HCT-116 [1]): 950 nM
IC50 (MCF7): 2650 nM
IC50 (A549): 3920 nM
inhibition (Histone deacetylase 1 [2]): 9.2%
inhibition [3]: 90.8%
Compound: COc1cc2c(Oc3ccc(NC(=O)c4nn(-c5ccccc5F)cc(C)c4=O)cc3)ccnc2cc1OCCCC(=O)NO

IC50 (HCT-116 [1]): 3980 nM
IC50 (MCF7): 3200 nM
IC50 (A549): 5740 nM
inhibition (Histone deacetylase 1 [2]): 6%
inhibition [3]: 93.5%
Compound: COc1cc2c(Oc3ccc(NC(=O)c4nn(-c5ccccc5C)ccc4=O)cc3F)ccnc2cc1OCCCC(=O)NO

IC50 (HCT-116 [1]): 440 nM
IC50 (MCF7): 2430 nM
IC50 (A549): 1840 nM
inhibition (Histone deacetylase 1 [2]): 65.3%
inhibition [3]: 63.8%
Compound: COc1cc2c(Oc3ccc(NC(=O)c4nn(-c5ccc(C)cc5C)cc(C)c4=O)cc3)ccnc2cc1OCCCCCCC(=O)NO

IC50 (HCT-116 [1]): 1120 nM
IC50 (MCF7): 2100 nM
IC50 (A549): 1370 nM
inhibition (Histone deacetylase 1 [2]): 7.1%
inhibition [3]: 94%
Compound: COc1cc2c(Oc3ccc(NC(=O)c4nn(-c5ccccc5F)cc(C)c4=O)cc3F)ccnc2cc1OCCCC(=O)NO
